≈ marks a conversion by molar mass, not a printed value.
How the values were obtained:
Staphylococcus aureus [1] = test: Antibacterial activity against Staphylococcus aureus at 10 to 100 ug/mL after 18 hrs by halo zone test; assay type: functional
How it was run: (§1)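 Disk diffusion (halo zone). Strains subcultured in BHI, 18 h at 37 °C. Cells suspended in saline by McFarland to about 10^5 CFU/mL, mixed with antibiotic agar at 40 °C and plated. 6.0 mm paper disks loaded with DMSO-stock dilutions of 10, 20, 25, 50 and 100 per mL. Inhibition zone diameter (mm) read after 18 h at 36 °C. Amoxicillin (30) disk positive control, DMSO disk negative control.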

Streptococcus pyogenes [2] = test: Antibacterial activity against Streptococcus pyogenes at 10 to 100 ug/mL after 18 hrs by halo zone test; assay type: functional; how it was run: as §1
Salmonella typhimurium [3] = test: Antibacterial activity against Salmonella Typhimurium at 10 to 100 ug/mL after 18 hrs by halo zone test; assay type: functional, Salmonella enterica subsp. enterica serovar Typhimurium; how it was run: as §1
Escherichia coli [4] = test: Antibacterial activity against Escherichia coli at 10 to 100 ug/mL after 18 hrs by halo zone test; assay type: functional; how it was run: as §1
Staphylococcus aureus [5] = test: Antibacterial activity against Staphylococcus aureus after 18 hrs by macro dilution test; assay type: functional
How it was run: (§2)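 Macro-dilution broth test. Each tube received a 24 h old inoculum, standard inoculum about 10^5 CFU/mL. Incubated 18 h at 37 °C. MIC taken visually as the lowest concentration preventing visible growth. Amoxicillin positive control, DMSO negative control.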

Streptococcus pyogenes [6] = test: Antibacterial activity against Streptococcus pyogenes after 18 hrs by macro dilution test; assay type: functional; how it was run: as §2
Salmonella typhimurium [7] = test: Antibacterial activity against Salmonella Typhimurium after 18 hrs by macro dilution test; assay type: functional, Salmonella enterica subsp. enterica serovar Typhimurium; settings: Salmonella enterica; how it was run: as §2
Escherichia coli [8] = test: Antibacterial activity against Escherichia coli after 18 hrs by macro dilution test; assay type: functional; how it was run: as §2

Row | SMILES | MIC (Staphylococcus aureus [5]) [µg/mL] | MIC (Streptococcus pyogenes [6]) [µg/mL] | MIC (Salmonella typhimurium [7]) [µg/mL] | MIC (Escherichia coli [8]) [µg/mL] | inhibition zone (IZ) (Staphylococcus aureus [1]) [mm] | inhibition zone (IZ) (Streptococcus pyogenes [2]) [mm] | inhibition zone (IZ) (Salmonella typhimurium [3]) [mm] | inhibition zone (IZ) (Escherichia coli [4]) [mm]
1 | CC(=O)O[C@H]1CC[C@@]2(C)C(=C/C(=N\NC(=S)NC3CCCCC3)[C@H]3[C@@H]4CC[C@H]([C@H](C)CCCC(C)C)[C@@]4(C)CC[C@@H]32)C1 | 64 (≈ 107 µM) | 64 (≈ 107 µM) | 64 (≈ 107 µM) | 32 (≈ 53.5 µM) | 14.6 | 16.8 | 14.5 | 13.2
2 | CC(=O)O[C@H]1CC[C@@]2(C)C(=C/C(=N\NC(=S)NC3CCCC3)[C@H]3[C@@H]4CC[C@H]([C@H](C)CCCC(C)C)[C@@]4(C)CC[C@@H]32)C1 | 32 (≈ 54.8 µM) | 64 (≈ 110 µM) | 64 (≈ 110 µM) | 32 (≈ 54.8 µM) | 12.5 | 11.8 | 14.6 | 12.4
3 | CC(=O)O[C@H]1CC[C@@]2(C)C(=C/C(=N\NC(=S)NC3CCCCCCC3)[C@H]3[C@@H]4CC[C@H]([C@H](C)CCCC(C)C)[C@@]4(C)CC[C@@H]32)C1 | 128 (≈ 204 µM) | 64 (≈ 102 µM) | 128 (≈ 204 µM) | 128 (≈ 204 µM) | 12.6 | 11.4 | 13.6 | 13.8
4 | CC1(C)S[C@@H]2[C@H](NC(=O)[C@H](N)c3ccc(O)cc3)C(=O)N2[C@H]1C(=O)O [AMOXICILLIN] | 32 (≈ 87.6 µM) | 32 (≈ 87.6 µM) | 32 (≈ 87.6 µM) | 32 (≈ 87.6 µM) | 21 | 22.2 | 25.2 | 20

Continued, in another order:

Row | MIC (Staphylococcus aureus [5]) [µg/mL] | MIC (Streptococcus pyogenes [6]) [µg/mL] | MIC (Salmonella typhimurium [7]) [µg/mL] | MIC (Escherichia coli [8]) [µg/mL] | SMILES | inhibition zone (IZ) (Staphylococcus aureus [1]) [mm] | inhibition zone (IZ) (Streptococcus pyogenes [2]) [mm] | inhibition zone (IZ) (Salmonella typhimurium [3]) [mm] | inhibition zone (IZ) (Escherichia coli [4]) [mm]
5 | 32 (≈ 55.7 µM) | 64 (≈ 111 µM) | 128 (≈ 223 µM) | 64 (≈ 111 µM) | CC(C)CCC[C@@H](C)[C@H]1CC[C@H]2[C@@H]3/C(=N/NC(=S)NC4CCCCC4)C=C4C[C@@H](Cl)CC[C@]4(C)[C@H]3CC[C@]12C | 13.4 | 12.2 | 14.4 | 11.8
6 | 64 (≈ 106 µM) | 128 (≈ 212 µM) | 128 (≈ 212 µM) | 64 (≈ 106 µM) | CC(C)CCC[C@@H](C)[C@H]1CC[C@H]2[C@@H]3/C(=N/NC(=S)NC4CCCCCCC4)C=C4C[C@@H](Cl)CC[C@]4(C)[C@H]3CC[C@]12C | 15.6 | 14 | 14.6 | 12.4
7 | 256 (≈ 451 µM) | 128 (≈ 225 µM) | 128 (≈ 225 µM) | 256 (≈ 451 µM) | CC(C)CCC[C@@H](C)[C@H]1CC[C@H]2[C@@H]3/C(=N/NC(=S)NC4CCCCCCC4)C=C4CCCC[C@]4(C)[C@H]3CC[C@]12C | 9.9 | 11.3 | 10.2 | 10
8 | 64 (≈ 114 µM) | 64 (≈ 114 µM) | 128 (≈ 228 µM) | 64 (≈ 114 µM) | CC(C)CCC[C@@H](C)[C@H]1CC[C@H]2[C@@H]3/C(=N/NC(=S)NC4CCCC4)C=C4C[C@@H](Cl)CC[C@]4(C)[C@H]3CC[C@]12C | 16.2 | 13.4 | 12.5 | 15.6
9 | 256 (≈ 487 µM) | 128 (≈ 243 µM) | 128 (≈ 243 µM) | 256 (≈ 487 µM) | CC(C)CCC[C@@H](C)[C@H]1CC[C@H]2[C@@H]3/C(=N/NC(=S)NC4CCCC4)C=C4CCCC[C@]4(C)[C@H]3CC[C@]12C | 10.4 | 9.5 | 9.2 | 9.4
10 | 128 (≈ 237 µM) | 256 (≈ 474 µM) | 256 (≈ 474 µM) | 128 (≈ 237 µM) | CC(C)CCC[C@@H](C)[C@H]1CC[C@H]2[C@@H]3/C(=N/NC(=S)NC4CCCCC4)C=C4CCCC[C@]4(C)[C@H]3CC[C@]12C | 10.2 | 9.2 | 10.4 | 7.8

— ChEMBL document CHEMBL1140996, “Synthesis and in vitro antibacterial activity of new steroidal thiosemicarbazone derivatives” (2008)
